From PMC10582678 (Clinical and Translational Science, 2023)
“Also recorded” adds a separate entry of the source.

Assays:
[1] = tested on: EGFR, ITK, Lck, SRC, LYN, and JAK3; test: Selectivity for BTK over other kinases; format: biochemical; settings: stated in introduction
[2] = Plasma pharmacokinetics, multiple ascending doses; format: in vivo, human; settings: for CLss/F / AUC(0-t) / Cmax: mean ± SD; for AUC / Vd/F / concentration at 10 day / half-life / AUC(0-t) / Cmax / Tmax: human, plasma, oral; for AUC(0-t): AUC0-t; for Cmax: C max; for Tmax: T max
Procedure, shortened: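 This was a double-blind, placebo-controlled design with three cohorts of eight (6 active, 2 placebo). Cohorts received oral 200, 400 or 600 mg q.d. for 10 consecutive days, with extra predose trough samples on days 8 and 9. Plasma drug was measured by validated HPLC-tandem accurate mass spectrometry (5.00–5000 ng/mL). Noncompartmental parameters were reported for day 1 and day 10, with Rac(AUC) = AUC0-τ day 10/AUC0-t day 1.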

[3] = biological target: BTK (Homo sapiens, UniProt Q06187); test: BTK receptor occupancy in peripheral blood monocytes; format: in vivo
BTK, sequence (Q06187 whole entry): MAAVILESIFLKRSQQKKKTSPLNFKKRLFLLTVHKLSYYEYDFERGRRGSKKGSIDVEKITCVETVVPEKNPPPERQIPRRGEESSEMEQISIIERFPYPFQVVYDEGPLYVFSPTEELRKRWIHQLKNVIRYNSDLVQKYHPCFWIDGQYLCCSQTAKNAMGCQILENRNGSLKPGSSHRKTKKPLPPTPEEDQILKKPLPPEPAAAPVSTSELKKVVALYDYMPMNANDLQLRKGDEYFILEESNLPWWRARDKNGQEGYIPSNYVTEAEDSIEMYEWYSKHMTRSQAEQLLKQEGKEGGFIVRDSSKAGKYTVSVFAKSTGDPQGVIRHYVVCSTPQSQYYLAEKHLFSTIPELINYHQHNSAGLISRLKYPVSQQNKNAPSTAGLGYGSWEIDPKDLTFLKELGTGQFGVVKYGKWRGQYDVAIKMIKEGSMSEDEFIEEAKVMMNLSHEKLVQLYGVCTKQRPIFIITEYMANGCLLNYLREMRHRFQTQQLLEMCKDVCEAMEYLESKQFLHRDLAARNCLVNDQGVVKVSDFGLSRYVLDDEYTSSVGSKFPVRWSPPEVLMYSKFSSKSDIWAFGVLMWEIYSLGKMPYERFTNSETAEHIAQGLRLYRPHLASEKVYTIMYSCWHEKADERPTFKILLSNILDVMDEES
Procedure, shortened: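 Peripheral blood was sampled from healthy adult Chinese subjects given oral test compound or placebo. In the multiple-dose part, samples were taken at 0, 12, 24 and 168 h after the first dose (day 1) and at 0 and 12 h after the last dose (day 10). In the food-effect part, samples were taken at 0, 12, 24 and 120 h postdose. BTK occupancy was measured by validated ELISA (sensitivity 1.784 ng/mL). Negative placebo values were set to 0.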

[4] = Safety, adverse events, food effect study; format: in vivo, human; settings: for AEs / Increased blood triglycerides / Abdominal discomfort / Constipation / Decreased leukocyte count / Decreased lymphocyte count / Decreased neutrophil count / Dermatitis allergic / Dyspepsia / Increased ALT / Increased AST / Increased blood bilirubin / Increased blood cholesterol / Increased blood creatinine / Lethargy / Mouth ulceration / Oropharyngeal pain / Sinus arrythmia / Treatment discontinuation due to AEs / Upper respiratory tract infection: Food effect 600 mg, n (%)
Procedure, shortened: (§1)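 Safety was monitored by vital signs, clinical laboratory tests, physical examination, 12-lead ECG, AEs and SAEs. AEs were coded with MedDRA 23.1 and graded by CTCAE 5.0. Subjects were discharged 6 days after the last dose, with a follow-up visit 8–14 days after the last dose. The safety set comprised randomized subjects who received active drug or placebo and had post-dose safety data.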

[5] = Safety, adverse events, whole study; format: in vivo, human
Procedure, shortened: as §1

[6] = Preclinical safety in beagles; format: in vivo; settings: stated in introduction
[7] = 200 mg, MAD 200 mg q.d., Day 10
[8] = 400 mg, MAD 400 mg q.d., Day 10
[9] = 600 mg, MAD 600 mg q.d., Day 10
[10] = among 57 subjects who received SN1011

For `N#CN1C[C@H](n2nc(-c3ccc(Oc4ccc(Cl)cn4)cc3)c(C(N)=O)c2N)CCC12CC2` [SN1011, 5-amino-3-(4-((5-chloro-2-pyridinyl)oxy)phenyl)-1-((6R)-4-cyano-4-azaspiro[2.5]octan-6-yl)-1H-pyrazole-4-carboxamide], which “selectivity for BTK over other kinases” value [1] is on record?
The value was 700 fold.

And the T last ([2]; MAD 200 mg q.d., Day 1, median (min, max))?
Its T last is 23.7 (23.7, 23.8) h.

And the CLss/F ([2]; MAD 200 mg q.d., Day 10)?
Its CLss/F is 27.2 ± 13.4 (49%) L/h.

And the T last ([2]; MAD 200 mg q.d., Day 10, median (min, max))?
Its T last is 120.0 (72.0, 120.0) h.

What about the T last ([2]; MAD 400 mg q.d., Day 1, median (min, max)) of the same compound?
Its T last is 23.8 (23.7, 23.9) h.

And the CLss/F ([2]; MAD 400 mg q.d., Day 10)?
The CLss/F was 27.4 ± 6.2 (23%) L/h.

What about the T last ([2]; MAD 400 mg q.d., Day 10, median (min, max)) of the same compound?
Its T last is 120.0 (120.0, 120.0) h.

What about the T last ([2]; MAD 600 mg q.d., Day 1, median (min, max)) of the same compound?
The T last was 23.8 (23.7, 23.8) h.

What about the CLss/F ([2]; MAD 600 mg q.d., Day 10) of the same compound?
Its CLss/F is 30.0 ± 9.8 (33%) L/h.

What about the T last ([2]; MAD 600 mg q.d., Day 10, median (min, max)) of the same compound?
The T last was 120.0 (96.0, 120.0) h.

And the AUC ([2]; 200 mg)?
The AUC was 8690 ± 3420 ng·h/mL.

What about the Vd/F ([2]; 200 mg) of the same compound?
The Vd/F was 728 ± 161 L.

And the concentration at 10 day ([2]; 200 mg)?
Its concentration at 10 day is 257 ± 111 ng/mL.

And the half-life ([2]; 200 mg)?
The half-life was 1230 ± 318 min.

What about the AUC(0-t) ([2]; 200 mg, MAD 200 mg q.d., Day 1) of the same compound?
The AUC(0-t) was 4280 ± 1130 ng·h/mL.

What about the AUC(0-t) [2, 7] of the same compound?
The AUC(0-t) was 17300 ng·h/mL.

What about the Cmax ([2]; 200 mg, MAD 200 mg q.d., Day 1, N = 5) of the same compound?
Its Cmax is 260 ± 54.8 ng/mL.

What about the Cmax [2, 7] of the same compound?
Its Cmax is 516 ± 172 ng/mL.

What about the Tmax ([2]; 200 mg, MAD 200 mg q.d., Day 1, median (min, max)) of the same compound?
The Tmax was 3 h.

And the Tmax ([2]; 200 mg, MAD 200 mg q.d., Day 10, median (min, max))?
The Tmax was 3 h.

And the AUC ([2]; 400 mg)?
Its AUC is 15200 ng·h/mL.

What about the Vd/F ([2]; 400 mg) of the same compound?
Its Vd/F is 736 ± 181 L.

And the concentration at 10 day ([2]; 400 mg)?
Its concentration at 10 day is 419 ± 121 ng/mL.

And the half-life ([2]; 400 mg)?
Its half-life is 1140 ± 324 min.

And the AUC(0-t) ([2]; 400 mg, MAD 400 mg q.d., Day 1)?
Its AUC(0-t) is 9170 ± 1640 ng·h/mL.

And the AUC(0-t) [2, 8]?
The AUC(0-t) was 26400 ng·h/mL.

And the Cmax ([2]; 400 mg, MAD 400 mg q.d., Day 1)?
The Cmax was 727 ± 183 ng/mL.

And the Cmax [2, 8]?
Its Cmax is 1070 ± 234 ng/mL.

What about the Tmax ([2]; 400 mg, MAD 400 mg q.d., Day 1, median (min, max)) of the same compound?
Its Tmax is 4 h.

What about the Tmax ([2]; 400 mg, MAD 400 mg q.d., Day 10, median (min, max)) of the same compound?
The Tmax was 3.5 h.

What about the AUC ([2]; 600 mg) of the same compound?
The AUC was 22000 ng·h/mL.

What about the Vd/F ([2]; 600 mg) of the same compound?
The Vd/F was 872 ± 345 L.

What about the concentration at 10 day ([2]; 600 mg) of the same compound?
Its concentration at 10 day is 531 ± 264 ng/mL.

What about the half-life ([2]; 600 mg) of the same compound?
Its half-life is 1220 ± 246 min.

And the AUC(0-t) ([2]; 600 mg, MAD 600 mg q.d., Day 1)?
Its AUC(0-t) is 12200 ng·h/mL.

What about the AUC(0-t) [2, 9] of the same compound?
The AUC(0-t) was 40300 ng·h/mL.

What about the Cmax ([2]; 600 mg, MAD 600 mg q.d., Day 1) of the same compound?
The Cmax was 910 ± 332 ng/mL.

What about the Cmax [2, 9] of the same compound?
The Cmax was 1600 ± 497 ng/mL.

What about the Tmax ([2]; 600 mg, MAD 600 mg q.d., Day 1, median (min, max)) of the same compound?
Its Tmax is 4 h.

What about the Tmax ([2]; 600 mg, MAD 600 mg q.d., Day 10, median (min, max)) of the same compound?
The Tmax was 2.5 h.

What about the Tmax ([2]; MAD, steady-state conditions, across 200-600 mg q.d.) of the same compound?
Its Tmax is 2.5 to 3.5 h.

And the “steady-state in the plasma achieved on” value ([2]; once daily administration)?
Its value is 8 days.

What about the BTK receptor occupancy ([3]; MAD groups, 10 days of continuous q.d. administration of 400 and 600 mg) of the same compound?
Its BTK receptor occupancy is “above 80%”.

What about the BTK receptor occupancy ([3]; over 24 h after single administration of 600 mg, fasted and fed states) of the same compound?
Its BTK receptor occupancy is “above 83%”.

What about the AEs ([4]; Total N = 12) of the same compound?
The AEs was 7 (58.3).

What about the Increased blood triglycerides ([4]; Total N = 12) of the same compound?
Its Increased blood triglycerides is 5 (41.7).

And the AEs ([4]; column Fasted-Fed)?
Its AEs is 5 (41.7).

What about the Abdominal discomfort ([4]; column Fasted-Fed) of the same compound?
The Abdominal discomfort was 0.

And the Constipation ([4]; column Fasted-Fed)?
Its Constipation is 0.

And the Decreased leukocyte count ([4]; column Fasted-Fed)?
The Decreased leukocyte count was 0.

What about the Decreased lymphocyte count ([4]; column Fasted-Fed) of the same compound?
Its Decreased lymphocyte count is 0.

And the Decreased neutrophil count ([4]; column Fasted-Fed)?
The Decreased neutrophil count was 0.

What about the Dermatitis allergic ([4]; column Fasted-Fed) of the same compound?
Its Dermatitis allergic is 0.

What about the Dyspepsia ([4]; column Fasted-Fed) of the same compound?
The Dyspepsia was 0.

And the “Increased ALT” value ([4]; column Fasted-Fed)?
The value was 0.

And the “Increased AST” value ([4]; column Fasted-Fed)?
The value was 0.

What about the Increased blood bilirubin ([4]; column Fasted-Fed) of the same compound?
Its Increased blood bilirubin is 0.

What about the Increased blood cholesterol ([4]; column Fasted-Fed) of the same compound?
Its Increased blood cholesterol is 0.

And the Increased blood creatinine ([4]; column Fasted-Fed)?
The Increased blood creatinine was 0.

And the Increased blood triglycerides ([4]; column Fasted-Fed)?
Its Increased blood triglycerides is 4 (33.3).

What about the Lethargy ([4]; column Fasted-Fed) of the same compound?
Its Lethargy is 0.

What about the Mouth ulceration ([4]; column Fasted-Fed) of the same compound?
The Mouth ulceration was 0.

And the Oropharyngeal pain ([4]; column Fasted-Fed)?
Its Oropharyngeal pain is 0.

And the Sinus arrythmia ([4]; column Fasted-Fed)?
Its Sinus arrythmia is 0.

And the “Treatment discontinuation due to AEs” value ([4]; column Fasted-Fed)?
Its value is 1 (8.3).

And the “Upper respiratory tract infection” value ([4]; column Fasted-Fed)?
The value was 0.

What about the AEs ([4]; column Fed-Fasted) of the same compound?
The AEs was 2 (18.2).

And the Abdominal discomfort ([4]; column Fed-Fasted)?
Its Abdominal discomfort is 0.

And the Constipation ([4]; column Fed-Fasted)?
Its Constipation is 0.

What about the Decreased leukocyte count ([4]; column Fed-Fasted) of the same compound?
The Decreased leukocyte count was 0.

What about the Decreased lymphocyte count ([4]; column Fed-Fasted) of the same compound?
The Decreased lymphocyte count was 0.

And the Decreased neutrophil count ([4]; column Fed-Fasted)?
Its Decreased neutrophil count is 0.

And the Dermatitis allergic ([4]; column Fed-Fasted)?
The Dermatitis allergic was 0.

What about the Dyspepsia ([4]; column Fed-Fasted) of the same compound?
Its Dyspepsia is 0.

And the “Increased ALT” value ([4]; column Fed-Fasted)?
The value was 0.

And the “Increased AST” value ([4]; column Fed-Fasted)?
Its value is 0.

And the Increased blood bilirubin ([4]; column Fed-Fasted)?
The Increased blood bilirubin was 1 (9.1).

And the Increased blood cholesterol ([4]; column Fed-Fasted)?
Its Increased blood cholesterol is 0.

What about the Increased blood creatinine ([4]; column Fed-Fasted) of the same compound?
The Increased blood creatinine was 0.

And the Increased blood triglycerides ([4]; column Fed-Fasted)?
Its Increased blood triglycerides is 1 (9.1).

And the Lethargy ([4]; column Fed-Fasted)?
The Lethargy was 0.

And the Mouth ulceration ([4]; column Fed-Fasted)?
The Mouth ulceration was 0.

And the Oropharyngeal pain ([4]; column Fed-Fasted)?
Its Oropharyngeal pain is 0.

What about the Sinus arrythmia ([4]; column Fed-Fasted) of the same compound?
Its Sinus arrythmia is 0.

What about the “Treatment discontinuation due to AEs” value ([4]; column Fed-Fasted) of the same compound?
Its value is 0.

What about the “Upper respiratory tract infection” value ([4]; column Fed-Fasted) of the same compound?
The value was 0.

What about the “subjects who experienced AEs” value ([4]; food effect study, 12 subjects, 600 mg) of the same compound?
The value was 58.3%.

And the “subjects with AE leading to study discontinuation” value ([4]; food effect study, 12 subjects, increased triglycerides, grade 3)?
Its value is 8.3%.

What about the serious adverse events ([5]; all parts of the study) of the same compound?
The serious adverse events was “No serious adverse events; also recorded: no SAEs were reported”.

And the “subjects who experienced AEs” value [5, 10]?
The value was 28.

What about the “total number of AEs” value [5, 10] of the same compound?
The value was 55.

And the safety profile [6]?
The safety profile was “acceptable safety profile”.
